Measured values reported in ChEMBL document CHEMBL4431391, “Exploration of substituted arylpiperazine-tetrazoles as promising dual norepinephrine and dopamine reuptake inhibitors” (Bioorg Med Chem, 2016).

What was measured:
Assay type in all cases: cell-based
[1] = molecular target: Sodium-dependent dopamine transporter (Homo sapiens, UniProt Q01959); experiment: Inhibition of [3H]-5-dopamine reuptake in human DAT expressed in HEK293 cells by liquid scintillation counting method
Summary of the method: (§1)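 HEK-293 cells grown in FBS-supplemented medium, transfected with human transporter (hDAT or hNET). Uptake of radiolabeled substrate ([3H]-DA for DAT, [3H]-NE for NET) at 20 nM was measured, with inhibition assessed as reduced uptake. Method adapted with slight modification from a literature procedure.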

[2] = molecular target: Sodium-dependent noradrenaline transporter (Homo sapiens, UniProt P23975); experiment: Inhibition of [3H]-5-norepinephrine reuptake in human NET expressed in HEK293 cells by liquid scintillation counting method; summary of the method: as §1
Sequence of Sodium-dependent noradrenaline transporter (P23975 whole entry): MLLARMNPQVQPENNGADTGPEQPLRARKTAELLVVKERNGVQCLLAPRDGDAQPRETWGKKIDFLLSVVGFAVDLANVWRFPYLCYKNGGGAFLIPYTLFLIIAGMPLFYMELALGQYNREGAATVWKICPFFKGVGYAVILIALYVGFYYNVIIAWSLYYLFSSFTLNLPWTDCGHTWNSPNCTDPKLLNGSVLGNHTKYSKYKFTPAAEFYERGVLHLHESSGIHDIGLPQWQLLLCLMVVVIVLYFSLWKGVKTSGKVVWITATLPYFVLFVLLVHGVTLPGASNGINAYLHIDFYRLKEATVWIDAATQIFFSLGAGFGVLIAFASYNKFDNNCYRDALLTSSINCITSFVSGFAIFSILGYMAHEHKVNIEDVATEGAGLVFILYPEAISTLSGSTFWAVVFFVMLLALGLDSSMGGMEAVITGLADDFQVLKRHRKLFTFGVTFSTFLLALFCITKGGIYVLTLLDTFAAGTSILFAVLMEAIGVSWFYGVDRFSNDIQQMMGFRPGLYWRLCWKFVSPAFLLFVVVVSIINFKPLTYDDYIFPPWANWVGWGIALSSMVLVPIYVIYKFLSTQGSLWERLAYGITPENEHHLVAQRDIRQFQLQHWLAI

[3] = molecular target: Sodium-dependent serotonin transporter (Homo sapiens, UniProt P31645); experiment: Inhibition of [3H]-5-hydroxytryptamine reuptake in human SERT expressed in HEK293 cells by liquid scintillation counting method
Sequence of Sodium-dependent serotonin transporter (P31645 whole entry): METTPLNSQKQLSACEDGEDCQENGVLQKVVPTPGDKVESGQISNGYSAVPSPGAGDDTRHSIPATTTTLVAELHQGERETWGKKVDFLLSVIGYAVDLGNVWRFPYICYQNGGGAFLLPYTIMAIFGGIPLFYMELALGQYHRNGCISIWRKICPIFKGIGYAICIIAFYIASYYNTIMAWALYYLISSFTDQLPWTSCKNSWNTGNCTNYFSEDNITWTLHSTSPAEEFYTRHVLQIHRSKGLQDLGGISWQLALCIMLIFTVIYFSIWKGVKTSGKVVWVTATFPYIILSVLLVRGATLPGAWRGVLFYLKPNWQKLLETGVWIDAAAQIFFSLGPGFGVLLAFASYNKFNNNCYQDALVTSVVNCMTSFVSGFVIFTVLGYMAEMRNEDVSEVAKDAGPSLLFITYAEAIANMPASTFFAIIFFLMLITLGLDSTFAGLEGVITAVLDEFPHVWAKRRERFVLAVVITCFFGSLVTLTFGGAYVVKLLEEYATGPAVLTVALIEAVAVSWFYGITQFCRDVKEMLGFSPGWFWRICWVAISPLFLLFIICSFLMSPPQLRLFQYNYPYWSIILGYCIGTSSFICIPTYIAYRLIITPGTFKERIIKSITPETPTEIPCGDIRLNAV

Sequence of Sodium-dependent dopamine transporter (Q01959 whole entry): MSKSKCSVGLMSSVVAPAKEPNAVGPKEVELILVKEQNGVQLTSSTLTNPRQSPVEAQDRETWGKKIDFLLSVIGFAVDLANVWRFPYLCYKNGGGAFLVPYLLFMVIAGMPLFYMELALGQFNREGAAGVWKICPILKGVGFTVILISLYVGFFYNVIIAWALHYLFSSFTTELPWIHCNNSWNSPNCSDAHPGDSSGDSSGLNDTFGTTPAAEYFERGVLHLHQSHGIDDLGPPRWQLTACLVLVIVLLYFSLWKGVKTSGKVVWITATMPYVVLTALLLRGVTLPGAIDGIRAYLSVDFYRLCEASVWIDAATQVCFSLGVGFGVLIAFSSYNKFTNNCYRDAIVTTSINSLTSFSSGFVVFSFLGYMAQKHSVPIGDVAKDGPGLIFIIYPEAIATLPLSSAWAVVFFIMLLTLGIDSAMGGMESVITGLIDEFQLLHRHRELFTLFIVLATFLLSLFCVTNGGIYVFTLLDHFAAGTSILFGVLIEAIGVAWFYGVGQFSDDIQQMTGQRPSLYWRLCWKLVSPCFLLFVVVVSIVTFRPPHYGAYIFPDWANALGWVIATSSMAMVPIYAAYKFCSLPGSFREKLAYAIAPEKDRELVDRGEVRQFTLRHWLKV

| Structure (SMILES) | IC50 [1] [nM] | IC50 [2] [nM] | IC50 [3] [nM] |
| --- | --- | --- | --- |
| Fc1cccc(F)c1N1CCN(CCCn2nnnc2C(c2ccccc2)c2ccccc2)CC1 | 820 | 510 |  |
| Clc1ccc(N2CCN(CCCn3nnnc3C(c3ccccc3)c3ccccc3)CC2)cc1Cl | 4200 | 4000 |  |
| Clc1ccc(N2CCN(CCCn3nnnc3C(c3ccccc3)c3ccccc3)CC2)cc1 | 1200 | 460 | > 10000 |
| COc1ccccc1N1CCN(CCCCn2nnnc2C(c2ccccc2)c2ccccc2)CC1 | > 10000 | 10000 | > 10000 |
| c1ccc(C(c2ccccc2)c2nnnn2CCN2CCN(c3ncccn3)CC2)cc1 | > 10000 | > 10000 | > 10000 |
| Brc1ccc(N2CCN(CCCn3nnnc3C(c3ccccc3)c3ccccc3)CC2)cc1 | 910 | 1200 |  |
| Clc1cccc(N2CCN(CCCCn3nnnc3C(c3ccccc3)c3ccccc3)CC2)c1Cl | > 10000 | 8870 | > 10000 |
| Clc1ccc(N2CCN(CCCn3nnnc3C(c3ccccc3)c3ccccc3)CC2)c(Cl)c1 | 3590 | 2050 |  |
| c1ccc(C(c2ccccc2)c2nnnn2CCCCN2CCN(c3ccccn3)CC2)cc1 | > 10000 | 4700 | > 10000 |
| c1ccc(C(c2ccccc2)c2nnnn2CCCN2CCN(c3ncccn3)CC2)cc1 | 1140 | 800 | > 10000 |
| Fc1cc(Cl)ccc1N1CCN(CCCn2nnnc2C(c2ccccc2)c2ccccc2)CC1 | 2250 | 1100 |  |
| COc1ccccc1N1CCN(CCn2nnnc2C(c2ccccc2)c2ccccc2)CC1 | > 10000 | > 10000 | > 10000 |
| c1ccc(C(c2ccccc2)c2nnnn2CCCN2CCN(c3ccccn3)CC2)cc1 | 1430 | 920 | > 10000 |
| Fc1ccc(N2CCN(CCCn3nnnc3C(c3ccccc3)c3ccccc3)CC2)c(F)c1 | 2900 | 2160 |  |
| Fc1ccccc1N1CCN(CCCn2nnnc2C(c2ccccc2)c2ccccc2)CC1 | 1330 | 350 |  |
| Clc1cccc(N2CCN(CCCn3nnnc3C(c3ccccc3)c3ccccc3)CC2)c1Cl | 3040 | 1100 | > 10000 |
| Clc1ccc(N2CCN(CCn3nnnc3C(c3ccccc3)c3ccccc3)CC2)cc1 | > 10000 | > 10000 | > 10000 |

| Structure (SMILES) | IC50 [1] [nM] | IC50 [2] [nM] | IC50 [3] [nM] |
| --- | --- | --- | --- |
| Clc1ccccc1N1CCN(CCCn2nnnc2C(c2ccccc2)c2ccccc2)CC1 | 1010 | 670 |  |
| Cc1ccc(N2CCN(CCCn3nnnc3C(c3ccccc3)c3ccccc3)CC2)cc1 | 1420 | 870 |  |
| c1ccc(C(c2ccccc2)c2nnnn2CCN2CCN(c3ccccn3)CC2)cc1 | > 10000 | > 10000 | > 10000 |
| FC(F)(F)c1cccc(N2CCN(CCCn3nnnc3C(c3ccccc3)c3ccccc3)CC2)c1 | 5580 | 2480 |  |
| Clc1cccc(N2CCN(CCCn3nnnc3C(c3ccccc3)c3ccccc3)CC2)c1 | 4740 | 1620 |  |
| COc1ccc(N2CCN(CCCn3nnnc3C(c3ccccc3)c3ccccc3)CC2)cc1 | 3850 | 1060 |  |
| c1ccc(C(c2ccccc2)c2nnnn2CCCN2CCN(c3ccccc3)CC2)cc1 | 1640 | 1450 |  |
| Clc1cccc(N2CCN(CCn3nnnc3C(c3ccccc3)c3ccccc3)CC2)c1Cl | > 10000 | > 10000 | > 10000 |
| Fc1ccc(C(F)(F)F)cc1N1CCN(CCCn2nnnc2C(c2ccccc2)c2ccccc2)CC1 | 2250 | 1090 |  |
| c1ccc(C(c2ccccc2)c2nnnn2CCCCN2CCN(c3ncccn3)CC2)cc1 | > 10000 | 8540 | > 10000 |
| Clc1ccc(N2CCN(CCCCn3nnnc3C(c3ccccc3)c3ccccc3)CC2)cc1 | > 10000 | > 10000 | > 10000 |
| Fc1cccc(N2CCN(CCCn3nnnc3C(c3ccccc3)c3ccccc3)CC2)c1 | 1470 | 1890 |  |
| Cc1cccc(C)c1N1CCN(CCCn2nnnc2C(c2ccccc2)c2ccccc2)CC1 | 3720 | 1720 |  |
| FC(F)(F)c1ccc(N2CCN(CCCn3nnnc3C(c3ccccc3)c3ccccc3)CC2)cc1 | > 10000 | > 10000 |  |
| COc1ccccc1N1CCN(CCCn2nnnc2C(c2ccccc2)c2ccccc2)CC1 | 1040 | 500 | > 10000 |
| Fc1ccc(N2CCN(CCCn3nnnc3C(c3ccccc3)c3ccccc3)CC2)cc1 | 2480 | 80 |  |
